From ChEMBL document CHEMBL4177755, “Combating Drug-Resistant Fungi with Novel Imperfectly Amphipathic Palindromic Peptides” (J Med Chem, 2018)
Activity calls are given as the source filed them. The rule behind the calls is not given here.

Assays:
Candida albicans [1] = assay: Disruption of cytoplasmic membrane electrical potential in Candida albicans cgmcc 2.2086 at MFC after 800 secs by DiSC3-5 dye-based fluorescence spectrophotometric method; type: functional, organism-based
Procedure, shortened: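 Cells were loaded with the membrane potential-sensitive dye DiSC3-5, and its release on peptide treatment (various concentrations, including 1× MBC/MFC) was monitored as increasing fluorescence over 800 s.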

Lipid bilayer [2] = assay: Binding affinity to phosphatidylglycerol/cardiolipin/phosphatidylethanolamine large unilamellar vesicle assessed as induction of calcein leakage at 2 to 32 uM after 15 mins by spectrofluorophotometric method
Procedure, shortened: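 Large unilamellar vesicles were made from PG/CL/PE (2:1:7), PC/PE/PI/ergosterol (5:4:1:2) or PC/cholesterol (10:1), loaded with 70 mM calcein in Tris/NaCl/EDTA buffer at pH 7.4, frozen and thawed 20 times, and extruded through 100 nm filters. Free dye was removed by gel filtration, and peptide-induced calcein release was measured.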

Candida albicans [3] = assay: Induction of reactive oxygen species generation in Candida albicans cgmcc 2.2086 after 1 hr by DCFH-DA dye-based spectrofluorophotometric method; type: functional, organism-based
Procedure, shortened: (§1)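 E. coli ATCC 25922 and C. albicans cgmcc 2.2086 cells were exposed to a range of peptide concentrations up to 32 μM. ROS levels were read by fluorescence and expressed relative to untreated cells. Values are mean ± SEM of three independent experiments.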

Candida albicans [4] = assay: Induction of reactive oxygen species generation in Candida albicans cgmcc 2.2086 at 32 uM after 1 hr by DCFH-DA dye-based spectrofluorophotometric method relative to control; type: functional
Procedure, shortened: (§2)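 Intracellular ROS in peptide-treated cells were compared with untreated cells; values are mean ± SEM of three independent experiments.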

Candida albicans [5] = assay: Fungicidal activity against Candida albicans cgmcc 2.2086 at MFC after 5 hrs by time-kill assay; type: functional
Procedure, shortened: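 Time-kill: E. coli ATCC 25922 or C. albicans cgmcc 2.2086 was exposed to peptide at 1× MBC/MFC. At intervals, aliquots were diluted and spread on MHA (bacteria, counted after 24 h at 37 °C) or YPDA (yeast, counted after 48 h at 28 °C). Values are means of three independent assays.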

RAW264.7 = assay: Induction of endotoxin-neutralization in mouse RAW264.7 cells assessed as inhibition of LPS-induced TNFalpha secretion at 2 uM after 18 hrs by ELISA; type: functional, cell-based
Procedure, shortened: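 RAW 264.7 cells were stimulated with 50 ng/mL LPS with or without peptide at various concentrations. TNF-α in supernatants was measured by ELISA and NO by Griess reagent. Mean ± SEM of three independent experiments, compared against LPS alone.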

Candida albicans [6] = assay: Induction of membrane damage in Candida albicans cgmcc 2.2086 assessed as membrane creping at MFC after 1 hr by atomic force microscopy; type: functional, organism-based
Procedure, shortened: (§3)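 E. coli ATCC 25922 was treated at 1× MBC and C. albicans cgmcc 2.2086 at 1× MFC, each for 1 h. Untreated control cells were processed in parallel without peptide. Surface morphology was imaged by AFM and SEM, and ultrastructure by TEM.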

Candida albicans [7] = assay: Induction of membrane damage in Candida albicans cgmcc 2.2086 assessed as intracellular content leakage at MFC after 1 hr by atomic force microscopy; type: functional, organism-based
Procedure, shortened: (§4)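 E. coli ATCC 25922 or C. albicans cgmcc 2.2086 were treated with peptide at 1× MBC/MFC for 1 h alongside peptide-free controls, then imaged by AFM, SEM or TEM for membrane and ultrastructural changes.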

Escherichia coli [8] = assay: Induction of reactive oxygen species generation in Escherichia coli ATCC 25922 at 0.5 to 4 uM after 1 hr by DCFH-DA dye-based spectrofluorophotometric method; type: functional, organism-based; procedure, shortened: as §1
Candida albicans [9] = assay: Induction of cell wall permeabilization in Candida albicans cgmcc 2.2086 assessed as increase in NPN uptake at 2 uM by fluorescence spectrophotometric method relative to control; type: functional
Procedure, shortened: (§5)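 Log-phase E. coli ATCC 25922 or C. albicans cgmcc 2.2086 at OD600 0.2 in 5 mM HEPES pH 7.4 with 5 mM glucose was preloaded 30 min with 10 μM NPN, then peptide was added. Fluorescence (ex 350, em 420 nm) was followed until it plateaued and converted to % uptake against a 100% reference. Run in triplicate.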

Candida albicans [10] = assay: Fungicidal activity against fluconazole-resistant Candida albicans 56452 at 0.5 times MFC after 30 passages; type: functional, organism-based
Procedure, shortened: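 Resistance induction. C. albicans cultures were serially passaged by 100-fold dilution every 24 h in 2 mL RPMI 1640 containing sub-MFC peptide, and the MFC was retested at each passage. A control was passaged in RPMI 1640 alone.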

Escherichia coli [11] = assay: Antibacterial activity against Escherichia coli ATCC 25922 after 18 hrs in presence of 50% human heat-inactivated serum by broth dilution method; type: functional; conditions: ATCC 25922, 18 h
Escherichia coli [12] = assay: Induction of membrane damage in Escherichia coli ATCC 25922 assessed as appearance of roughened and broken membrane at MBC after 1 hr by scanning electron microscopy; type: functional, organism-based; procedure, shortened: as §3
Lipopolysaccharide (LPS) = assay: Binding affinity to Escherichia coli O111:B4 LPS by SPR spectroscopy
Procedure, shortened: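 Surface plasmon resonance with the peptide immobilized and LPS flowed over it at 3.125−25 μg/mL; binding recorded in response units (RU).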

Escherichia coli [13] = assay: Induction of reactive oxygen species generation in Escherichia coli ATCC 25922 at 32 uM after 1 hr by DCFH-DA dye-based spectrofluorophotometric method relative to control; type: functional; procedure, shortened: as §2
Candida albicans [14] = assay: Induction of membrane damage in Candida albicans cgmcc 2.2086 assessed as empty regions formation of cytoplasm at MFC after 1 hr by transmission electron microscopy; type: functional, organism-based; procedure, shortened: as §4
Lipid bilayer [15] = assay: Binding affinity to phosphatidylglycerol/cardiolipin/phosphatidylethanolamine large unilamellar vesicle assessed as induction of calcein leakage at 32 uM after 15 mins by spectrofluorophotometric method relative to control
Procedure, shortened: (§6)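 Compositions were PG/CL/PE 2:1:7 w/w/w (E. coli membrane mimic; lines 4,5) and PC/PE/PI/ergosterol 5:4:1:2 w/w/w/w (fungal membrane mimic; lines 2,3). Lipids underwent 20 freeze–thaw cycles and were extruded through 100 nm filters; free calcein was removed by gel filtration.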

Escherichia coli [16] = assay: Induction of cell wall permeabilization in Escherichia coli ATCC 25922 assessed as increase in NPN uptake at 2 uM by fluorescence spectrophotometric method relative to control; type: functional; procedure, shortened: as §5
Lipid bilayer [17] = assay: Binding affinity to phosphatidylcholine/phosphatidylethanolamine/phosphatidylinositol/ergosterol large unilamellar vesicle assessed as induction of calcein leakage after 15 mins by spectrofluorophotometric method; procedure, shortened: as §6
Candida albicans [18] = assay: Induction of cell wall permeabilization in Candida albicans cgmcc 2.2086 assessed as increase in NPN uptake by fluorescence spectrophotometric method; type: functional, organism-based
Procedure, shortened: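 Log-phase cells at OD600 0.2 in 5 mM HEPES (pH 7.4, 5 mM glucose) were preloaded with 10 μM NPN for 30 min, then peptide was added. Fluorescence (ex 350/em 420 nm) was followed until it plateaued and converted to % NPN uptake against initial and maximal fluorescence. Triplicate.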

Molecule	Activity (Candida albicans [1])	Activity (Lipid bilayer [2])	Activity (Candida albicans [3])	fold change (FC) (Candida albicans [4])	Activity (Candida albicans [5])	inhibition (RAW264.7)	Activity (Candida albicans [6])	Activity (Candida albicans [7])	Activity (Escherichia coli [8])	Activity (Candida albicans [9])	Activity (Candida albicans [10])	MIC (Escherichia coli [11])	Activity (Escherichia coli [12])	Activity (Lipopolysaccharide (LPS))	fold change (FC) (Escherichia coli [13])	Activity (Candida albicans [14])	Activity (Lipid bilayer [15])	Activity (Escherichia coli [16])	Activity (Lipid bilayer [17])	Activity (Candida albicans [18])
CC[C@H](C)[C@H](NC(=O)CN)C(=O)NCC(=O)N[C@@H](C)C(=O)N[C@H](C(=O)N[C@@H](CC(C)C)C(=O)N[C@@H](CCCCN)C(=O)N[C@H](C(=O)N[C@@H](CC(C)C)C(=O)N[C@H](C(=O)N[C@H](C(=O)NCC(=O)N[C@@H](CC(C)C)C(=O)N1CCC[C@H]1C(=O)N[C@@H](C)C(=O)N[C@@H](CC(C)C)C(=O)N[C@H](C(=O)N[C@@H](CO)C(=O)N[C@@H](Cc1c[nH]c2ccccc12)C(=O)N[C@H](C(=O)N[C@@H](CCCCN)C(=O)N[C@@H](CCCNC(=N)N)C(=O)N[C@@H](CCCCN)C(=O)N[C@@H](CCCNC(=N)N)C(=O)N[C@@H](CCC(N)=O)C(=O)N[C@@H](CCC(N)=O)C(N)=O)[C@@H](C)CC)[C@@H](C)CC)[C@@H](C)O)[C@@H](C)O)C(C)C)C(C)C [MELITTIN]	Active	Active																		
H-RRIRIIIRIRR-NH2			Dose-dependent effect	14	>99.99%	Active	Active	Active	inactive	20%	Active	8 µM	Active	Dose-dependent effect	2	Active	63%	>70%	Dose-dependent effect	Dose-dependent effect
